Results as given in ChEMBL document CHEMBL1817604, “Synthesis and biological evaluation of 1-(4'-Indolyl and 6'-Quinolinyl) indoles as a new class of potent anticancer agents” (Eur J Med Chem, 2011).

How the values were obtained:
[1] = Antiproliferative activity against human KB-VIN10 cells over-expressing P-gp 170/MDR1 after 72 hrs by methylene blue assay; format: functional, cell-based; conditions: KB-VIN10, 72 h
Method in brief: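 KB-VIN10 is a P-gp 170/MDR1-overexpressing subline derived from KB by continuous exposure to rising vincristine. It is maintained in growth medium with 10 nM vincristine. Log-phase cells seeded at 5000 cells/mL/well in 24-well plates before compound exposure.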

NCI-H460 = experiment: Antiproliferative activity against human H460 cells after 72 hrs by methylene blue assay; format: functional, cell-based; conditions: NCI-H460, 72 h
Method in brief: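 Log-phase cells seeded at 5000 cells/mL/well in 24-well plates, then exposed to compound.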

HT-29 = experiment: Antiproliferative activity against human HT-29 cells after 72 hrs by methylene blue assay; format: functional, cell-based; conditions: HT-29, 72 h
Method in brief: (§1)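 Lines kept in RPMI-1640 with 5% fetal bovine serum. Log-phase cells seeded at 5000 cells/mL/well in 24-well plates, then exposed to compound.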

MKN-45 = experiment: Antiproliferative activity against human MKN45 cells after 72 hrs by methylene blue assay; format: functional, cell-based; conditions: MKN-45, 72 h; method in brief: as §1
KB = experiment: Antiproliferative activity against human KB cells after 72 hrs by methylene blue assay; format: functional, cell-based; method in brief: as §1
Bos taurus = organism: Bos taurus; experiment: Displacement of [3H]colchicine from biotin-labeled bovine brain tubulin at 5 uM after 2 hrs by liquid scintillation counter
[2] = Inhibition of bovine brain tubulin polymerization after 30 mins by turbidimetry analysis
[3] = Inhibition of tubulin polymerization
Method in brief: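 Bovine brain MAP-rich tubulin, 4 mg/mL in 100 mM PIPES (pH 6.9), 2 mM MgCl₂, 1 mM GTP, […] per well, with test compound or 2% (v/v) DMSO control. Turbidity read at 350 nm, 37 °C, every 30 s for 30 min.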

IC50 (NCI-H460)	IC50 (HT-29)	IC50 (MKN-45)	IC50 (KB)	Activity (Bos taurus)	IC50 [2]	Structure (SMILES)	IC50 [1]	IC50 [3]
690 nM	646 nM	322 nM	537 nM	–	–	COc1cc2c(ccn2-c2ccc3occc3c2)c(OC)c1OC	265 nM	–
955 nM	921 nM	682 nM	900 nM	–	–	COc1cc2c(ccn2-c2cccc3ncccc23)c(OC)c1OC	535 nM	–
76 nM	74 nM	40 nM	73 nM	65%	2700 nM	COc1cc2c(ccn2-c2ccc3c(ccn3C)c2)c(OC)c1OC	53 nM	–
–	–	–	–	–	–	COc1ccc2ccc3cc(OC)c(OC)c(OC)c3c2c1	–	> 40000 nM
318 nM	329 nM	197 nM	216 nM	–	–	COc1cc2c(ccn2-c2ccnc3ccccc23)c(OC)c1OC	130 nM	–
81 nM	81 nM	59 nM	85 nM	–	–	COc1ccc2c(-n3ccc4c(OC)c(OC)c(OC)cc43)cn(C)c2c1	40 nM	–
198 nM	179 nM	145 nM	186 nM	–	–	COc1ccc(-n2ccc3c(OC)c(OC)c(OC)cc32)cc1	135 nM	–
31 nM	34 nM	24 nM	18 nM	72%	2700 nM	COc1cc2c(ccn2-c2ccc3ncccc3c2)c(OC)c1OC	11 nM	–
737 nM	6400 nM	5900 nM	131 nM	–	–	COc1ccc(-n2ccc3c(OC)c(OC)c(OC)cc32)cc1O	68 nM	–
49 nM	44 nM	40 nM	32 nM	83%	1700 nM	COc1cc2c(ccn2-c2cccc3c2ccn3C)c(OC)c1OC	25 nM	–
7520 nM	8140 nM	4310 nM	7950 nM	–	–	COc1cc2c(ccn2-c2ccc3ncncc3c2)c(OC)c1OC	3450 nM	–
96 nM	101 nM	49 nM	102 nM	44%	4700 nM	COc1ccc(-n2ccc3c(OC)c(OC)c(OC)cc32)c(N)c1	50 nM	–
6170 nM	3650 nM	11500 nM	7370 nM	–	–	COc1ccc2nc(-n3ccc4c(OC)c(OC)c(OC)cc43)ccc2c1	9110 nM	–
172 nM	148 nM	105 nM	148 nM	–	–	COc1cc2c(ccn2-c2ccc(N(C)C)cc2)c(OC)c1OC	63 nM	–
2390 nM	4150 nM	1540 nM	3250 nM	–	–	COc1ccc(-n2ccc3c(OC)c(OC)c(OC)cc32)cc1N	1380 nM	–

Structure (SMILES)	IC50 (NCI-H460)	IC50 (HT-29)	IC50 (MKN-45)	IC50 (KB)	Activity (Bos taurus)	IC50 [2]	IC50 [1]	IC50 [3]
COc1cc2c(c(OC)c1OC)-c1ccc(OC)c(=O)cc1[C@@H](NC(C)=O)CC2 [COLCHICINE]	–	15 nM	12 nM	10 nM	–	–	121 nM	–
COc1ccc(/C=C\c2cc(OC)c(OC)c(OC)c2)cc1O [COMBRETASTATIN A4]	2.3 nM	94 nM	4.8 nM	2 nM	97%	–	0.7 nM	–
